Results as given in ChEMBL document CHEMBL1122288, “Relationship between metabolism and radioprotective activity of 2-phenylthiazolidine and its m-bromo derivative” (J Med Chem, 1983).

Experiments:
Mus musculus [1] = assay: Percent survival at 6 hr time interval between administration (500 mg/kg, ip) and irradiation* in mice; type: functional
Mus musculus [2] = assay: Percent survival at 1 hr time interval between administration (500 mg/kg, ip) and irradiation* in mice; type: functional
Mus musculus [3] = assay: Percent survival at 2 hr time interval between administration (500 mg/kg, ip) and irradiation* in mice; type: functional
Mus musculus [4] = assay: Percent survival at 15 min time interval between administration (500mg/kg, ip) and irradiation* in mice; type: functional
Mus musculus [5] = species on record: Mus musculus; assay: Lethal dose in mice; type: functional
Mus musculus [6] = assay: fecal levels excreted after administration of 2-(3-bromophenyl)thiazolidine(500 mg/kg) to mice measured at 0-30h; type: ADME, organism-based; conditions: in vivo
In short: (§1)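 Radiolabelled compound ([³⁵S] or [α-¹⁴C]) given intraperitoneally in Miglyol 812 to mice, which were then housed in separate metabolic cages and fed normally. Faeces were collected over 0-30 h, pounded and counted by liquid scintillation. Values are percent of injected dose, given as mean ± standard error. Each line has its own number of experiments.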

Mus musculus [7] = assay: fecal levels excreted after administration of 2-phenylthiazolidine (500 mg/kg) to mice measured at 0-30h; type: ADME, organism-based; conditions: in vivo; in short: as §1
[8] = urine levels excreted after administration of benzaldehyde (250 mg/kg) to mice measured at 24-30 hr; type: ADME, organism-based; conditions: mouse, read-out: Excretion
In short: (§2)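 [α-14C]Benzaldehyde was given at 250 mg/kg intraperitoneally in Miglyol 812. Mice were kept in separate metabolic cages and fed normally. Urine was collected at 6, 24 and 30 h, and feces were pounded. Radioactivity was measured by liquid scintillation counting and expressed as percent of injected dose excreted, given as mean ± standard error of 4 experiments.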

Mus musculus [9] = assay: fecal levels excreted after administration of benzaldehyde (250 mg/kg) to mice measured at 0-30h; type: ADME, organism-based; conditions: in vivo; in short: as §2
Mus musculus [10] = assay: urine levels excreted after administration of benzaldehyde (250 mg/kg) to mice measured at 0-6 hr; type: ADME, organism-based; conditions: in vivo; in short: as §2
[11] = urine levels excreted after administration of benzaldehyde (250 mg/kg) to mice measured at 0-24 hr; type: ADME, organism-based; conditions: mouse, read-out: Excretion; in short: as §2
[12] = urine levels excreted after administration of cysteamine (175 mg/kg) to mice measured at 24-30 hr; type: ADME, organism-based; conditions: mouse, read-out: Excretion
In short: (§3)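 [³⁵S]cysteamine 175 mg/kg given intraperitoneally in Miglyol 812 to mice, which were then housed in separate metabolic cages and fed normally. Urine was sampled at 6, 24 and 30 h and counted by liquid scintillation. Values are percent of injected dose excreted, as mean ± standard error of 4-5 experiments. The Mann-Whitney-Wilcoxon test was used for significance.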

Mus musculus [13] = assay: Percent survival at 2 hr time interval between administration (225 mg/kg, ip) and irradiation* in mice; type: functional
Mus musculus [14] = assay: faecal levels excreted after administration of cysteamine (175 mg/kg) to mice measured at 0-30h; type: ADME, organism-based; conditions: in vivo; in short: as §1
Mus musculus [15] = assay: Percent survival at 15 min time interval between administration (225 mg/kg, ip) and irradiation* in mice; type: functional
Mus musculus [16] = assay: urine levels excreted after administration of cysteamine (175 mg/kg) to mice measured at 0-24 hr; type: ADME, organism-based; conditions: in vivo; in short: as §3
Mus musculus [17] = assay: urine levels excreted after administration of cysteamine (175 mg/kg) to mice measured at 0-6 hr; type: ADME, organism-based; conditions: in vivo; in short: as §3
Mus musculus [18] = assay: Percent survival at 1 hr time interval between administration (225mg/kg, ip) and irradiation* in mice; type: functional

Work on c1ccc(C2NCCS2)cc1 (stereo not drawn) yielded a Survival (Mus musculus [1]) of 85%, a Survival (Mus musculus [2]) of 100% and a Survival (Mus musculus [3]) of 100%. It also gave a Survival (Mus musculus [4]) of 100% and an LD50 (Mus musculus [5]) of 1000 mg/kg.
For Brc1cccc(C2NCCS2)c1 (stereo not drawn), the Survival (Mus musculus [2]) was 100%, the Excretion (Mus musculus [6]) was 0.43% and the Survival (Mus musculus [4]) was 20%. The LD50 (Mus musculus [5]) was 1000 mg/kg.
Compound c1ccc(C2NCC[35S]2)cc1 (stereo in doubt; 1a) has an Excretion (Mus musculus [7]) of 0.42%.
With c1ccc(C2NCC[35S]2)cc1 (stereo in doubt; 1b) the Excretion (Mus musculus [7]) was 0.6%.
Work on O=Cc1ccccc1 [BENZALDEHYDE] yielded a dose excreted [8] of 5%, an Excretion (Mus musculus [9]) of 0.43% and an Excretion (Mus musculus [10]) of 52.6%. The dose excreted [11] was 84.2%.
For NCCS [CYSTEAMINE], the dose excreted [12] was 4.1%, the Survival (Mus musculus [13]) was 45% and the Excretion (Mus musculus [14]) was 0.92%. It also gave a Survival (Mus musculus [15]) of 95%, an Excretion (Mus musculus [16]) of 55.7% and an Excretion (Mus musculus [17]) of 42.6%. For the same compound, the LD50 (Mus musculus [5]) was 450 mg/kg and the Survival (Mus musculus [18]) was 80%.
